This is an account of results in PubChem BioAssay AID623969 (Broad Institute, 2012).

SMILES strings stand for the structures. “And” between values parts separate entries of the source, which are not always exact repeats. Identical values can stand only once.

The subject of this assay is S. cerevisiae growth in glycerol medium, OD600, 48 h. The experiment in a line: S. cerevisiae growth inhibition in glycerol medium, dose response, OD600, powder samples, set 3 (AID 623969). The procedure, abridged: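 Material: Saccharomyces cerevisiae yeast cells grown on glycerol as carbon source / Buffer or medium: CSM-glycerol medium / Schedule: 48 h exposure, 30 °C, no shaking / Technique: optical density at 600 nm / Measure: Glycerol-dependent yeast growth / Control set: amphotericin B at 10 µM as positive control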
For the compound `CC1/C=C/C=C\C=C\C=C\C=C\C=C\C=C\C(O[C@H]2OC(C)C(O)C(N)C2O)CC2OC(O)(CC(O)CC(O)C(O)CCC(O)CC(O)CC(=O)OC(C)C(C)C1O)CC(O)C2C(=O)O` (stereo partly drawn), the concentration at half-maximal activity (AC50) was 234 nM.

For `CCOC(=O)N1C(=O)C2(CCCCC2)N(c2ccccc2)C1=S`, the AC50 is 20 nM.

As for `CCOC(=O)N1C(=O)C2(CCCCC2)N(c2ccc(C#N)cc2)C1=S`, the AC50 is 4.81 nM.

In the case of `C/C=C/[C@@H]1[C@H]2C[C@@H](C)CC[C@@H]2C(C)=C[C@H]1C(=O)c1c(O)c(-c2ccc(O)cc2)c[nH]c1=O`, the concentration at half-maximal activity (AC50) was 33.5 nM.

With `CCOC(=O)N1C(=O)C2(CCCCC2)N(c2cccc(C)c2)C1=S`, the concentration at half-maximal activity (AC50) is 27.6 nM.

Turning to `CCOC(=O)N1C(=O)C2(CCCCC2)N(c2ccc(Cl)cc2)C1=S`, the half-maximal activity concentration (AC50) is 8.26 nM.

Regarding `CCOC(=O)N1C(=O)C2(CCCCC2)N(c2ccc(C)cc2)C1=S`, the AC50 is 15 nM and 13.6 nM.

On to `CCOC(=O)N1C(=O)C2(CCCCC2)N(c2ccc(F)cc2)C1=S`, for which the AC50 was 5.61 nM.
